Source: PubChem BioAssay (The Scripps Research Institute Molecular Screening Center)
Sampled rows, rich in hits. Any-hit rate of the full collection: about 3.7%.
HCV NS3 hel inh: inhibitors of Hepatitis C virus NS3 helicase; inhibition, % at 10.9 µM; NS3 helicase DNA unwinding, Cy5 molecular beacon fluorescence; AID 1800; actives 0.56% (n = 290,000);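 active = inhibition above the mean of all tested compounds plus 3 SD, set per campaign, cut at about 35% in these data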;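 note: 0% = DMSO wells and 100% = thioflavine S control wells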
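Assay system – hepatitis C virus NS3 helicase domain fragment enzyme · Buffer or medium – MOPS pH 6.5, MgCl2, DTT, Tween20, BSA · Reagent – Cy5/quencher beacon DNA duplex and ATP to start · Compound – single 10.9 µM dose · Timing – 1 h at 25 °C · Technique – Cy5 beacon fluorescence read at start and 1 h · Measure – % inhibition of unwinding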
TAAR1 antagonist: antagonists of human TAAR1; Q96RJ0; CHO RD-HGA16 TAAR1, Fluo-8 calcium fluorescence, antagonist; inhibition, % at 3 µM; actives 1.5% (n = 360,000); AID 624466;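 active = inhibition above a per-plate cutoff, the mean inhibition of test compounds on that plate plus 3 SD, cut at about 49% in these data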;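 note: 0% = DMSO plus EC80 beta-PEA response and 100% = DMSO alone without agonist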
Target sequence (Q96RJ0 whole entry, looked up): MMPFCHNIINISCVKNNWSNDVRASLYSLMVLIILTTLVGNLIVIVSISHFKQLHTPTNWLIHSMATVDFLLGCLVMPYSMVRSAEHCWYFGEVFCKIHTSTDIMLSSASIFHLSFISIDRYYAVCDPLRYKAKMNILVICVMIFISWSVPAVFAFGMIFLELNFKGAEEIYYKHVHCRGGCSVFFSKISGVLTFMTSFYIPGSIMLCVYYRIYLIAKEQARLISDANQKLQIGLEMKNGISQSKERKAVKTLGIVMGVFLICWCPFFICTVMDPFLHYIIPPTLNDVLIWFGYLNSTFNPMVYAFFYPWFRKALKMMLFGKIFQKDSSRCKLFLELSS
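System: RD-HGA16 CHO cells with stable hTAAR1 and Gα16 | Probe or stimulus: EC80 β-phenethylamine stimulus | Dosing: 3 µM, single point | Times: Dye loading 75 min at 37 °C, then 30 min room temperature | Measured by: Fluo-8 calcium-sensitive fluorescence | Read-out basis: % inhibition of agonist calcium response | Replicates: n of 1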
TAAR1 ag: human TAAR1 agonism | Q96RJ0 | CHO RD-HGA16 TAAR1, Fluo-8 calcium fluorescence; vehicle wells 0%, saturating PEA agonist 100% | activation, % at 3 µM | actives 0.99% (n = 360,000) | AID 624467;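 active = activation above the mean activation of all test compounds in the run plus 3 SD, cut at about 38% in these data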
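Assay system: CHO-derived RD-HGA16 cells with stable Gα16 and human TAAR1; timing: 17-24 h seeding, 75 min 37 °C dye, 30 min RT; read-out: % activation from peak over basal fluorescence ratio, DMSO-to-PEA scaled; measured by: kinetic Fluo-8 calcium fluorescence; benchmarks: low control DMSO, high control PEA (EC100); doses: 3 µM single concentration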
rCAG RNA binder: binds r(CAG) RNA repeats; r(CAG) RNA repeat, TO-PRO-1 dye displacement fluorescence; actives 1.3% (n = 370,000); inhibition, % at 3 µM;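 active = inhibition above the plate cutoff, the mean of all test compounds on that plate plus 3 SD, cut at about 35% in these data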;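 note: 0% = DMSO alone and 100% = 100 µM mitoxantrone as full dye displacement; higher means more dye released from RNA so lower well fluorescence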
core dimer inh: blocks dimerization of HCV core protein. inhibition, % at 5 µM. actives 0.33% (n = 300,000). TR-FRET GST/Flag-core106 dimerization, 1536-well. AID 1899;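 active = inhibition above the mean of all tested compounds plus 3 SD, set per screening campaign, cut at about 45% in these data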
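Material: GST/Flag-tagged HCV core106 proteins. Incubation: 4 h, 22.5 °C incubation. Read-out basis: inhibition (%) from 671 over 617 nm ratio. Measured by: TR-FRET, excitation 340 nm, emission 617 and 671 nm.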
rCAG binder conf: r(CAG) RNA repeat binding, confirmation | shares compounds with rCAG RNA binder | TO-PRO-1 dye displacement fluorescence | inhibition, % at 3 µM | actives 70% (n = 4,300) | AID 652065;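 active = inhibition above a per-plate cutoff, the mean inhibition of sample wells plus 3 SD, cut at about 35% in these data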;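 note: loss of TO-PRO-1 fluorescence as compound displaces dye from 1x1 AA loop RNA; 0% = DMSO only wells and 100% = 100 µM mitoxantrone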
dCAG dye counter: DNA CAG dye complex inhibition counter-screen; shares compounds with rCAG RNA binder; d(CAG) DNA oligo TO-PRO-1 dye displacement, fluorescence; inhibition, % at 3 µM; actives 94% (n = 4,300); AID 652068;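 active = inhibition above its plate's cutoff, the mean test-well inhibition plus 3 SD, cut at about 4.8% in these data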;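 note: 0% = DNA dye mix with DMSO and 100% = 100 µM mitoxantrone; hits displace the dye from DNA and so lower well fluorescence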
dCAG dye DR: counter-screen for rCAG binders: inhibitors of DNA CAG TO-PRO-1 complex; shares compounds with rCAG RNA binder; DNA CAG/GTC duplex TO-PRO-1 dye displacement fluorescence; IC50, µM; actives 20% (n = 250); in the data active = IC50 below about 10 µM
The depositor's hits bear a star.

Screening COc1ccccc1Cc1c(-c2cccc(Cl)c2)nc2ccc(Br)cn12 returned TAAR1 antagonist 1.0, TAAR1 ag -0.5, rCAG RNA binder 38.0*, rCAG binder conf 22.2 and dCAG dye counter 4.2.
`O=C(CCN1C(=O)/C(=C/c2cccs2)SC1=S)Nc1ccc(C(=O)O)cc1` gave HCV NS3 hel inh -11.7, TAAR1 antagonist 18.6, TAAR1 ag -1.1, rCAG RNA binder 48.1*, core dimer inh -0.5, rCAG binder conf 35.3* and dCAG dye counter 8.1*.
O=C(O)c1ccccc1C(=O)c1ccc(Sc2ccc(Cl)cc2)c([N+](=O)[O-])c1 was read as HCV NS3 hel inh -4.7, TAAR1 antagonist 8.3, TAAR1 ag -2.3, rCAG RNA binder 64.1*, core dimer inh 16.9, rCAG binder conf 71.2* and dCAG dye counter 32.0*.
`Cc1nn(-c2ccccc2)c(C)c1/C=N/NC(=O)c1[nH][nH]c(=O)c1C` gave rCAG RNA binder 3.5.
CC(Nc1nc(Nc2ccc(F)cc2)nc(SCC(N)=O)n1)c1ccccc1 (stereo not drawn) was read as HCV NS3 hel inh -10.3, TAAR1 antagonist -36.2, TAAR1 ag 0.8, rCAG RNA binder -0.5 and core dimer inh 3.7.
`CCCC(C)C(=O)NC1CCCCN(Cc2ccccc2C)C1=O` (stereo not drawn) gave rCAG RNA binder -1.5.
`O=C(O)CCC(=O)Nc1sc2c(c1C(=O)Nc1cccc3ccccc13)CCCCC2` gave HCV NS3 hel inh 22.4, TAAR1 antagonist 26.7, TAAR1 ag 9.1, rCAG RNA binder 43.2*, core dimer inh 16.5, rCAG binder conf 28.5 and dCAG dye counter 15.3*.
Cc1nn(-c2ccccc2)c(Cl)c1C1C(C#N)=C(N)OC2=C1C(=O)CC(C)(C)C2 (stereo not drawn) was read as HCV NS3 hel inh 2.0, TAAR1 antagonist -4.7, TAAR1 ag 17.3, rCAG RNA binder -4.7 and core dimer inh -4.2.
`Cc1ccc(Sc2ccc(S(=O)(=O)Nc3ccc(C(=O)O)cc3)cc2)cc1C` gave TAAR1 antagonist 56.5*, TAAR1 ag 20.9, rCAG RNA binder 48.5*, rCAG binder conf 43.4* and dCAG dye counter 12.5*.
Screening CCOC(=O)c1sc(NC(=O)CN2C(=O)NC3(CCCCCCC3)C2=O)c(C(=O)OCC)c1C returned HCV NS3 hel inh 12.5, TAAR1 antagonist -19.0, TAAR1 ag 0.1, rCAG RNA binder 15.3 and core dimer inh 15.8.
For Cc1ccc(-n2c(SCc3ccc(Cl)c(Cl)c3)nnc2-c2ccc(C(C)(C)C)cc2)cc1 the results were rCAG RNA binder 1.2.
O=[N+]([O-])c1cccc(NC(=S)Nc2nc(-c3ccccc3Cl)cs2)c1 was read as HCV NS3 hel inh 20.0, TAAR1 antagonist 16.6, TAAR1 ag 5.4, rCAG RNA binder 39.1*, core dimer inh 6.3, rCAG binder conf 36.1* and dCAG dye counter 27.8*.
For CCOc1ccc2nc(SCc3ccc(CC(=O)O)cc3)c(C#N)cc2c1 the results were HCV NS3 hel inh 24.0, TAAR1 antagonist -5.8, TAAR1 ag 7.4, rCAG RNA binder 60.2*, core dimer inh 18.6, rCAG binder conf 55.2* and dCAG dye counter 20.2*.
Cc1ccc(NS(=O)(=O)c2ccc(Cl)c(N=Nc3c(O)[nH]c(=O)[nH]c3=O)c2)cc1Cl was read as TAAR1 antagonist -12.8, TAAR1 ag 2.4, rCAG RNA binder 66.5*, rCAG binder conf 76.1* and dCAG dye counter 35.7*.
O=C(Nc1nnc(SCc2c(Cl)cccc2Cl)s1)C1CC(=O)N(c2ccc3c(c2)OCCO3)C1 (stereo not drawn) was read as HCV NS3 hel inh 10.8, TAAR1 antagonist -9.6, TAAR1 ag 1.8, rCAG RNA binder 5.2 and core dimer inh 31.6.
Screening Cc1ccc([C@@H]2CC=C(C(=O)O)[C@H](c3ccc(Br)cc3)N2S(=O)(=O)c2ccccc2C)cc1 returned TAAR1 antagonist 11.7, TAAR1 ag 1.7, rCAG RNA binder 85.8*, rCAG binder conf 81.4* and dCAG dye counter 47.5*.
